# ChEMBL document CHEMBL2157916, “Design and synthesis of potent hydroxyethylamine (HEA) BACE-1 inhibitors carrying prime side 4,5,6,7-tetrahydrobenzazole and 4,5,6,7-tetrahydropyridinoazole templates” (Bioorg Med Chem Lett, 2012)
# Tests used:
# [1] = Apparent permeability across human Caco2 cells; type: ADME, cell-based; conditions: Caco-2
# [2] = Intrinsic clearance in human liver microsomes; type: ADME, Microsome; conditions: read-out: CLH
# [3] = Drug uptake in C57/B1 mouse brain at 20 umol/kg, iv at 0.5 hrs; type: ADME, organism-based; conditions: read-out: Drug uptake
# Summary of the method: (§1)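 Male C57/B1 mice dosed iv at 20 μmol/kg. Brain and plasma exposure measured 0.5 h after dose, with brain levels followed up to 6 h after dose.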
# [4] = Plasma concentration in C57/B1 mouse at 20 umol/kg, iv at 0.5 hrs; type: ADME, organism-based; summary of the method: as §1
# [5] = Drug uptake in C57/B1 mouse brain at 20 umol/kg, iv up to 6 hrs; type: ADME, organism-based; conditions: read-out: Drug uptake; summary of the method: as §1
# [6] = Plasma concentration in C57/B1 mouse at […], sc administered for 24 hrs; type: ADME, organism-based
# [7] = Ratio of drug uptake in brain to plasma in C57/B1 mouse at […], sc administered for 24 hrs; type: ADME, organism-based; conditions: read-out: BPR
SMILES,Papp [1],microsomal CLint [2],concentration at 0.5 h [3],concentration at 0.5 h [4],concentration at 6 h [5],concentration at 24 h [6],Kp at 24 h [7]
CC(=O)N[C@@H](Cc1ccccc1)[C@H](O)CN[C@H]1CC(C)(C)Cc2nn(CC(C)C)cc21,16 nm/s,16 µL/min/mg,,,,,
CC(=O)N[C@@H](Cc1ccccc1)[C@H](O)CNC1CC(C)(C)Cc2[nH]c(CC(C)(C)C)nc21 (mixture of isomers),,15 µL/min/mg,,,,,
CC(=O)N[C@@H](Cc1ccccc1)[C@H](O)CNC1CC(C)(C)Cc2nn(CC(C)(C)C)cc21 (mixture of isomers),15 nm/s,25 µL/min/mg,0.2 µM,4.75 µM,0.068 µM,0.45 µM,0.69

# More lines, now with the values ahead:
Papp [1],microsomal CLint [2],concentration at 0.5 h [3],concentration at 0.5 h [4],concentration at 6 h [5],concentration at 24 h [6],Kp at 24 h [7],SMILES
210 nm/s,200 µL/min/mg,,,,,,CC(=O)N[C@@H](Cc1ccccc1)[C@H](O)CN[C@H]1CC(C)(C)Oc2ccc(CC(C)(C)C)cc21
50 nm/s,70 µL/min/mg,,,,,,CC(=O)N[C@@H](Cc1ccccc1)[C@H](O)CN[C@H]1CC(C)(C)Cn2nc(CC(C)(C)C)cc21
56 nm/s,82 µL/min/mg,,,,,,CC(=O)N[C@@H](Cc1ccccc1)[C@H](O)CNC1CC(C)(C)Oc2sc(CC(C)(C)C)cc21 (mixture of isomers)
